We go through five molecules from ChEMBL document CHEMBL4325907, “Diaryl hydroxylamines as pan or dual inhibitors of indoleamine 2,3-dioxygenase-1, indoleamine 2,3-dioxygenase-2 and tryptophan dioxygenase” (Eur J Med Chem, 2019).

In series [1] the target is T1, Indoleamine 2,3-dioxygenase 1 (Homo sapiens, UniProt P14902). In words: Inhibition of IDO1 (unknown origin) at 100 uM using L-tryptophan as substrate by spectrophotometric method relative to control.
Target sequence in this assay (P14902 whole entry, looked up): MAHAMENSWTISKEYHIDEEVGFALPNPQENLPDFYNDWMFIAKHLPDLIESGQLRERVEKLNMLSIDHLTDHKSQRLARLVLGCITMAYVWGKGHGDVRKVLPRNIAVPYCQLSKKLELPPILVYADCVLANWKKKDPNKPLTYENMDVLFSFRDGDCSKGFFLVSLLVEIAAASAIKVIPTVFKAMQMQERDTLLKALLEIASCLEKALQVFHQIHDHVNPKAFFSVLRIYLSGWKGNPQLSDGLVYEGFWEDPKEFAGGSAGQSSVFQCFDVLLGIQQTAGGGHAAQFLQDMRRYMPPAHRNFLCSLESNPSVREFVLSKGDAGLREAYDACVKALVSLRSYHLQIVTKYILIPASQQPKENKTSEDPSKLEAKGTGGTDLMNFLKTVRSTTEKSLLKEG
The species named for series [2] is Homo sapiens. In words: Selectivity ratio of IC50 for inhibition of TDO (unknown origin) to IC50 for inhibition of IDO1 (unknown origin).
In series [3] the target is T2, Indoleamine 2,3-dioxygenase 2 (Mus musculus, UniProt Q8R0V5).
T2 sequence (Q8R0V5 whole entry): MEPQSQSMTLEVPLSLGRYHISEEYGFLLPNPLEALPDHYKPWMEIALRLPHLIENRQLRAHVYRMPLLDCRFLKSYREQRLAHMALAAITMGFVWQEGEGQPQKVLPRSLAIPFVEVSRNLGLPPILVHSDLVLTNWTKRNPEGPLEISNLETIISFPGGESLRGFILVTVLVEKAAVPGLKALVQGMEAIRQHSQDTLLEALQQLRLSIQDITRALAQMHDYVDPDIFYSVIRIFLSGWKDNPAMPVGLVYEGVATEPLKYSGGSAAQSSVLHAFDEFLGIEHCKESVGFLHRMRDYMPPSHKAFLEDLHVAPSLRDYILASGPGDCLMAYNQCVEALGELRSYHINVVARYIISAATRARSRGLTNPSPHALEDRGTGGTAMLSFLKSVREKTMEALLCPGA
In words: Inhibition of mouse IDO2 expressed in human T-REx cells using L-tryptophan as substrate after 20 hrs. It counts as cell-based. Put shortly: (§1)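 HeLa cells (endogenous human IDO1) were induced with 100 ng/mL IFNγ for 24 h at 100 μM Trp. T-REx cells carried tet-regulated human TDO (2 ng/mL doxycycline, 24 h, 100 μM Trp) or mouse IDO2 (doxycycline plus 8 mM 5-aminolevulinic acid, 20 μM hemin, 4 mM Trp, 48 h). After induction, compound serial dilutions were added in medium with final Trp 100 μM (IDO1/TDO) or 2 mM (IDO2) for 20 h at 37 °C. Read-out was TCA fixation, 65 °C hydrolysis, then p-dimethylaminobenzaldehyde colour.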

The target in series [4] is T1, Indoleamine 2,3-dioxygenase 1. Kind of series: Inhibition of IDO1 in human HeLa cells using L-tryptophan as substrate after 20 hrs. It counts as cell-based. In short, it runs like this:
as §1
Target sequence in this assay (P14902 whole entry): as the sequence (P14902 whole entry, looked up) above

Series [5] addresses T3, Tryptophan 2,3-dioxygenase (Homo sapiens, UniProt P48775). Kind of series: Inhibition of TDO (unknown origin) at 100 uM using L-tryptophan as substrate by spectrophotometric method relative to control.
Target sequence in this assay (P48775 whole entry, looked up): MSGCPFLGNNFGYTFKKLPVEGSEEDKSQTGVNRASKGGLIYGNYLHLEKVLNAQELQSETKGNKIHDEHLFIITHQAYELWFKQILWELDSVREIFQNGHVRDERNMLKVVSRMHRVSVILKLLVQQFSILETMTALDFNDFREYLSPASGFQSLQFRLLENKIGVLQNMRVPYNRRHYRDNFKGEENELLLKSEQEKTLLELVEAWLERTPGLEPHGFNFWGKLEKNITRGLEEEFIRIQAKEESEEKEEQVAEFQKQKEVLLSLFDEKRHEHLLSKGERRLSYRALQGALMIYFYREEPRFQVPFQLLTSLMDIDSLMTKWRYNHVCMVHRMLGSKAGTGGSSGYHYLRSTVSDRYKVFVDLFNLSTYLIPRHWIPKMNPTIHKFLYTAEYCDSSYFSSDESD
For series [6], the target named is T4, Indoleamine 2,3-dioxygenase 2 (Homo sapiens) (UniProt Q6ZQW0).
T4 sequence (whole entry): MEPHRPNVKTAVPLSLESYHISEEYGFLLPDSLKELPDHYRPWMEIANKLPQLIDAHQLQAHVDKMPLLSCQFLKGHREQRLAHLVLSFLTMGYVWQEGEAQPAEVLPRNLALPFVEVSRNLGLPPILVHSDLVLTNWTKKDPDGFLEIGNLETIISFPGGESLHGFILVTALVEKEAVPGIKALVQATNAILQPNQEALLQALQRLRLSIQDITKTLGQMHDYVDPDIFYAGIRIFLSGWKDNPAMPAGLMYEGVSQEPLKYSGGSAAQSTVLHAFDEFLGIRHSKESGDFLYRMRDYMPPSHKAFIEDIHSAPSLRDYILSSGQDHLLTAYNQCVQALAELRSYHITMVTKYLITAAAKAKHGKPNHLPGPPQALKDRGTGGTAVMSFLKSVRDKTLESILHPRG
Kind of series: Inhibition of IDO2 (unknown origin) at 100 uM using L-tryptophan as substrate by spectrophotometric method relative to control.

A short description of series [7]: Cytotoxicity against human HeLa cells assessed as cell viability up to 100 uM relative to control. It counts as cell-based. To be noted: read-out: Activity.
Series [8] has as its target T3, Tryptophan 2,3-dioxygenase. Kind of series: Inhibition of human TDO expressed in human T-REx cells using L-tryptophan as substrate after 20 hrs. It counts as cell-based. In short, it runs like this:
as §1
Target sequence in this assay (P48775 whole entry): as the sequence (P48775 whole entry, looked up) above

The species named for series [9] is Homo sapiens. Kind of series: Selectivity ratio of IC50 for inhibition of IDO2 (unknown origin) to IC50 for inhibition of IDO1 (unknown origin).
Series [10] has as its target T1, Indoleamine 2,3-dioxygenase 1. In words: Inhibition of IDO1 (unknown origin) using L-tryptophan as substrate by spectrophotometric method.
Target sequence in this assay (P14902 whole entry): as the sequence (P14902 whole entry, looked up) above
Series [11] shares this target. Kind of series: Inhibition of IDO1 in human HeLa cells at IC50 using L-tryptophan as substrate after 24 hrs in presence of 100% human serum by LC-MS/MS analysis. In kind it is cell-based.
Target sequence in this assay (P14902 whole entry, looked up): as above
Series [12] has as its target T3, Tryptophan 2,3-dioxygenase. Kind of series: Inhibition of TDO (unknown origin) using L-tryptophan as substrate by spectrophotometric method.
Target sequence in this assay (P48775 whole entry): as the sequence (P48775 whole entry, looked up) above
The target of series [13] is T5, Indoleamine 2,3-dioxygenase 2 (Homo sapiens, UniProt Q6ZQW0).
T5 sequence (Q6ZQW0 whole entry): T4 sequence (whole entry)
Kind of series: Inhibition of IDO2 (unknown origin) using L-tryptophan as substrate by spectrophotometric method.

For series [14], the species on record is Homo sapiens. In words: Selectivity ratio of IC50 for inhibition of human TDO expressed in human T-REx cells to IC50 for inhibition of IDO1 in human HeLa cells. It counts as cell-based. In short, it runs like this:
as §1

The nature of series [15]: Selectivity ratio of IC50 for inhibition of mouse IDO2 expressed in human T-REx cells to IC50 for inhibition of IDO1 in human HeLa cells. It counts as cell-based. In short, it runs like this: as §1

pIC50: −log10 of the molar value. Calls of active or inactive are those of the source. The rule behind the calls is not given here.

As a reminder, the inhibition is the change of the read-out against control, counted positive when it falls. As a reminder, the pIC50 is −log10 of the IC50, conventionally taken in molar units. As for `NOC(CCCC(=O)Nc1ccccc1)c1cccc(Cl)c1` (stereo not given), the inhibition is above 95% in series [1], 75.5% in [5] and 84.3% in series [6]. The Ratio IC50 in the series listed under Homo sapiens [2] and in the series filed under Homo sapiens [9] was above 20 throughout. Further, the pIC50 is 4.44 in series [3], 5.84 in [4], 3.91 in [8] and 5.52 in [10]. In addition, in [7], the viability is at least 80%.
For the molecule `NOC(c1ccccc1)c1ccc(Cl)cc1Cl` (stereo not given), the results for the inhibition in [1], in series [5] and in series [6] were above 95%, above 95% and 73%, respectively. Also, the inhibition result in series [11] was “inactive”. The pIC50 is 5.22 in series [12]; 5.11 in series [3]; 5.70 in series [4]; 5.32 in series [8]; 5.40 in series [10]. For the same molecule, the viability in [7] was at least 80%.
Consider `NOC(c1ccccc1)c1ccc(Cl)c(Cl)c1` (stereo not given), for which the inhibition in series [1], in series [5] and in series [6] was above 95% in each case. Further, the pIC50 is 5.40 in series [12]; 4.71 in series [3]; 5.72 in series [4]; 4.49 in [13]; 5.09 in series [8]; 5.70 in [10]. The viability in series [7] is at least 80%.
For the molecule `NOC(c1ccccc1)c1cc(Cl)cc(Cl)c1` (stereo not given), the inhibition is above 95% in [1], 83.4% in series [5] and 69.8% in series [6]. The inhibition entry in series [11] is “Active”. The pIC50 in series [3] was 5.06; in series [4], 6.06; in series [8], 5.24; in series [10], 5.70. The viability in series [7] is at least 80%.
Turning to `NOC(c1ccccc1)c1ccccc1Cl` (stereo not given), the inhibition is above 95% in series [1], 89.8% in series [5] and above 95% in series [6]. Moreover, the pIC50 in [3] is 4.97; in series [4] it was 5.61; in [13] it was 4.60; in series [8], 4.66; in series [10] it was 4.74. Further, the Ratio IC50 (in the series listed under Homo sapiens [14]; in series [15]) was 5 to 10 each time. Further, the viability in series [7] was at least 80%.
